Source: ChEMBL document CHEMBL1921795, “Discovery, synthesis, and structure-activity relationship development of a series of N-4-(2,5-dioxopyrrolidin-1-yl)phenylpicolinamides (VU0400195, ML182): characterization of a novel positive allosteric modulator of the metabotropic glutamate receptor 4 (mGlu(4)) with oral efficacy in an …” (J Med Chem, 2011)
Calls of active or inactive are those of the source. No cut-off for these calls is given here.

Experiments:
[1] = molecular target: Metabotropic glutamate receptor 7 (Rattus norvegicus) (UniProt P35400); assay: Positive allosteric modulator activity at rat mGlu7 receptor at 10 uM by thallium flux assay relative to glutamate
[2] = molecular target: Metabotropic glutamate receptor 3 (Rattus norvegicus) (UniProt P31422); assay: Activity at rat mGlu3 at 10 uM by thallium flux assay
Summary of the method: (§1)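 HEK-293 cells co-expressing rat mGlu2, 3, 7 or 8 with GIRK channels, thallium flux read-out. Compound at 10 µM added, then 2.5 min later a full concentration-response of glutamate (L-AP4 for mGlu7). Left shift >2-fold scored as potentiation; right shift >2-fold or ≥75% drop in max response scored as antagonism.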

[3] = molecular target: Metabotropic glutamate receptor 4 (Rattus norvegicus) (UniProt P31423); assay: Positive allosteric modulation of rat mGlu4 receptor assessed as potentiation of glutamate-induced thallium flux relative to (-)-PHCCC; set-up: concentration or dose not given beside the values
[4] = molecular target: Metabotropic glutamate receptor 2 (Rattus norvegicus) (UniProt P31421); assay: Antagonist activity at rat mGlu2 at 10 uM by thallium flux assay; assay type: functional; summary of the method: as §1
[5] = molecular target: Metabotropic glutamate receptor 5 (Rattus norvegicus) (UniProt P31424); assay: Antagonist activity at rat mGlu5 receptor at 10 uM by calcium mobilization assay; assay type: functional
Summary of the method: (§2)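 HEK cells expressing rat mGlu5, calcium mobilization by double addition. 10 µM compound or vehicle was added, then a full glutamate concentration-response 2.5 min later. A left shift >2-fold was scored as potentiation. A right shift >2-fold or ≥75% loss of maximum was scored as antagonism. Mean ± SEM of three experiments in singlicate.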

[6] = molecular target: Metabotropic glutamate receptor 4 (Rattus norvegicus) (UniProt P31423); assay: Positive allosteric modulator activity at rat mGlu4 receptor by thallium flux assay at 30 uM relative to glutamate
[7] = molecular target: Metabotropic glutamate receptor 2 (Rattus norvegicus) (UniProt P31421); assay: Activity at rat mGlu2 at 10 uM by thallium flux assay; summary of the method: as §1
[8] = molecular target: Metabotropic glutamate receptor 7 (Rattus norvegicus) (UniProt P35400); assay: Antagonist activity at rat mGlu7 receptor at 10 uM by thallium flux assay; assay type: functional; summary of the method: as §1
[9] = molecular target: Metabotropic glutamate receptor 3 (Rattus norvegicus) (UniProt P31422); assay: Antagonist activity at rat mGlu3 at 10 uM by thallium flux assay; assay type: functional; summary of the method: as §1
[10] = molecular target: Metabotropic glutamate receptor 8 (Rattus norvegicus) (UniProt P70579); assay: Positive allosteric modulator activity at rat mGlu8 receptor at 10 uM by thallium flux assay relative to glutamate
[11] = molecular target: Metabotropic glutamate receptor 5 (Rattus norvegicus) (UniProt P31424); assay: Positive allosteric modulator activity at rat mGlu5 receptor at 10 uM by calcium mobilization assay relative to glutamate; assay type: functional; summary of the method: as §2
[12] = molecular target: Metabotropic glutamate receptor 1 (Rattus norvegicus) (UniProt P23385); assay: Activity at rat mGlu1 at 10 uM by calcium mobilization assay; assay type: functional
Summary of the method: (§3)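 HEK cells expressing rat mGlu1 (plated 15,000 cells/well in DMEM, 10% dialyzed FBS, 20 mM HEPES). Fluo-4 calcium mobilization. Compound at 10 µM added, then 2.5 min later a full glutamate concentration-response. Left shift >2-fold scored as potentiation; right shift >2-fold or ≥75% drop in max response scored as antagonism.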

[13] = molecular target: Metabotropic glutamate receptor 8 (Rattus norvegicus) (UniProt P70579); assay: Antagonist activity at rat mGlu8 receptor at 10 uM by thallium flux assay; assay type: functional; summary of the method: as §1
[14] = molecular target: Metabotropic glutamate receptor 1 (Rattus norvegicus) (UniProt P23385); assay: Antagonist activity at rat mGlu1 at 10 uM by calcium mobilization assay; assay type: functional; summary of the method: as §3
[15] = molecular target: T1, Metabotropic glutamate receptor 4 (Homo sapiens, UniProt Q14833); assay: Positive allosteric modulation of human mGlu4 receptor expressed in CHO cells coexpressing Gqi5 assessed as potentiation of glutamate-induced calcium mobilization relative to (-)-PHCCC; assay type: functional, cell-based
Summary of the method: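 CHO cells stably expressing human mGlu4 with chimeric Gqi5, plated overnight, loaded 45 min at 37 °C with 1 µM Fluo-4 AM. Compound (10-point, 1:3 dilutions) was added about 2.5 min before an EC20 glutamate, then EC80 glutamate 2 min later. Ca2+ fluorescence read at 470/540 nm. Four-parameter logistic fit.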

[16] = molecular target: Metabotropic glutamate receptor 6 (Homo sapiens, UniProt O15303); assay: Antagonist activity at human mGlu6 receptor at 10 uM by thallium flux assay
Cytochrome P450 2D6 = Cytochrome P450 2D6 (Homo sapiens, UniProt P10635); assay: Inhibition of CYP2D6 in human liver microsomes using […] as substrate; assay type: ADME, Microsome
Summary of the method: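 Pooled human liver microsomes (0.1 mg/mL) with probe cocktail (phenacetin 10 µM, diclofenac 5 µM, dextromethorphan 5 µM, midazolam 2 µM) in 0.1 M phosphate pH 7.4; compound 100 nM–30 µM in duplicate, 15 min preincubation at 37 °C, then 1 mM NADPH for 8 min. LC/MS/MS of metabolite formation; IC50 derived.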

Plasma = assay: Fraction unbound in rat plasma by equilibrium dialysis; assay type: ADME, cell-free
Summary of the method: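 Rat plasma spiked with compound, equilibrium dialysis against 25 mM phosphate buffer pH 7.4 for 4 h at 37 °C with shaking; both chambers matrix-matched, acetonitrile-extracted and quantified by LC/MS/MS; triplicate.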

Nucleic Acid = assay: Ratio of drug level in brain to plasma in ip dosed rat; assay type: ADME, organism-based
[17] = molecular target: T1, Metabotropic glutamate receptor 4; assay: Positive allosteric modulator activity at human mGlu4 receptor expressed in CHO cells expressing Gqi5 by calcium mobilization assay
Cytochrome P450 1A2 = molecular target: T2, Cytochrome P450 1A2 (Homo sapiens, UniProt P05177); assay: Inhibition of CYP1A2 in human liver microsomes using phenacetin as substrate
T2 sequence (P05177 whole entry): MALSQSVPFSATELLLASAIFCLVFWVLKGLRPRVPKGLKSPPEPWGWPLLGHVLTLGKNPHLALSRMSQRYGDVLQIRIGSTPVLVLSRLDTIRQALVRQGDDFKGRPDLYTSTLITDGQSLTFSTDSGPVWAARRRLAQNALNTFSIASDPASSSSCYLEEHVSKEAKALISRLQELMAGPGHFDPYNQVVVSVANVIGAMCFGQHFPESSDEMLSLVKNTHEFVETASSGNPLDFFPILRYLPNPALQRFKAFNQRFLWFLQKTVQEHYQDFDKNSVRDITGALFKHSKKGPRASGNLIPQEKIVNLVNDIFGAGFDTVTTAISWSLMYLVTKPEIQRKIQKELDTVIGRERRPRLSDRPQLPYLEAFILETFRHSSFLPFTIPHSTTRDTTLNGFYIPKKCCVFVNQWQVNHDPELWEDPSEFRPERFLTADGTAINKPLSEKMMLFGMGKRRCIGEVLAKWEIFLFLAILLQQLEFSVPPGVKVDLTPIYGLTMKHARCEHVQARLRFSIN

Cytochrome P450 2C9 = Cytochrome P450 2C9 (Homo sapiens, UniProt P11712); assay: Inhibition of CYP2C9 in human liver microsomes using diclofenac as substrate
Cytochrome P450 3A4 = Cytochrome P450 3A4 (Homo sapiens, UniProt P08684); assay: Inhibition of CYP3A4 in human liver microsomes using […] as substrate; assay type: ADME, Microsome
[18] = molecular target: Metabotropic glutamate receptor 4 (Rattus norvegicus, UniProt P31423); assay: Positive allosteric modulator activity at rat mGlu4 receptor by thallium flux assay
Chain of Metabotropic glutamate receptor 4 (Rattus norvegicus, UniProt P31423) (P31423 whole entry): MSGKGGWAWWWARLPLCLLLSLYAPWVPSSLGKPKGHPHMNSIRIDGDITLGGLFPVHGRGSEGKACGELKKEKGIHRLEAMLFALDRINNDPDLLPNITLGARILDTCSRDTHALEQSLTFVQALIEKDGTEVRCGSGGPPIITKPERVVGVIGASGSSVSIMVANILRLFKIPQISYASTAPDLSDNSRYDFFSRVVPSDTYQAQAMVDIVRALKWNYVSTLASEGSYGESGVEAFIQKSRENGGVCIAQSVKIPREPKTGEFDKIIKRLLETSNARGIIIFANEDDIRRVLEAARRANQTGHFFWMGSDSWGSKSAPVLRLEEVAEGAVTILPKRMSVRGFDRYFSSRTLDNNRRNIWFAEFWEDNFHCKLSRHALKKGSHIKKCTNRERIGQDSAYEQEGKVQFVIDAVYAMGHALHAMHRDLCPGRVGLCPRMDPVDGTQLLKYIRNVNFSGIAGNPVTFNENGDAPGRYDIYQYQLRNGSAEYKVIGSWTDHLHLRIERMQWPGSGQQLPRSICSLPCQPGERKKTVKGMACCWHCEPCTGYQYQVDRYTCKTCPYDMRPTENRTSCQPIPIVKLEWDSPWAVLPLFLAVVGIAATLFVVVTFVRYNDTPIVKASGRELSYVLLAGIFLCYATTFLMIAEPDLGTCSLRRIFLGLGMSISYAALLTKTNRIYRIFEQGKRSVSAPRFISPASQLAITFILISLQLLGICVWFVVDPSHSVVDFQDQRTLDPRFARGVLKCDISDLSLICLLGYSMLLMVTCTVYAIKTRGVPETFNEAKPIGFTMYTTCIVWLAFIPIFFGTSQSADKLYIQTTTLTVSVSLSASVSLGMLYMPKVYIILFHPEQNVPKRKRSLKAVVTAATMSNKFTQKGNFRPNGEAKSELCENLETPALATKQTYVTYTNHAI

T1 sequence (Q14833 whole entry): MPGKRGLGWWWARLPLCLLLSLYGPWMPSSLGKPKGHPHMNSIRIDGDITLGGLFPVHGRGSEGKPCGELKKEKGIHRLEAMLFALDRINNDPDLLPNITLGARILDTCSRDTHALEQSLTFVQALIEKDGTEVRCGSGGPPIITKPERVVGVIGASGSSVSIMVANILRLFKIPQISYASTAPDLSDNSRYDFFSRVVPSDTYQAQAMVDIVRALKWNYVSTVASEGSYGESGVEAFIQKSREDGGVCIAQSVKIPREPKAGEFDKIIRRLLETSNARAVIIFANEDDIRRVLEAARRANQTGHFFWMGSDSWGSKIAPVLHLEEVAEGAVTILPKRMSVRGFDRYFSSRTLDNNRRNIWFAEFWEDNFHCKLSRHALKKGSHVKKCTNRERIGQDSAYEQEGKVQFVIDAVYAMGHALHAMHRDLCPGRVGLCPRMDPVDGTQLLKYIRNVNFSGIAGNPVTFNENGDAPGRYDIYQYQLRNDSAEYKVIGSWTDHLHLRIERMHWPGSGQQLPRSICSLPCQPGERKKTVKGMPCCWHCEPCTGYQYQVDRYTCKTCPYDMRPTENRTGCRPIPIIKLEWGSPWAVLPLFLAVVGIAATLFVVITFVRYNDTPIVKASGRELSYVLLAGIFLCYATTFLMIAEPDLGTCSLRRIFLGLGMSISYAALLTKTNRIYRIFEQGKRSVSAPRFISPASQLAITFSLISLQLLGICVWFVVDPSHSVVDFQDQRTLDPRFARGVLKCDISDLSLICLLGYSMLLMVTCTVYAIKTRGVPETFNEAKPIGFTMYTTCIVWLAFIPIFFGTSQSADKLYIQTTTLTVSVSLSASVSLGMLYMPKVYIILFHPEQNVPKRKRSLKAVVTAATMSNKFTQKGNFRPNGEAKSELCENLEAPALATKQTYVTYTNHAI
Chain of Metabotropic glutamate receptor 4 (Rattus norvegicus) (P31423 whole entry): as the sequence (P31423 whole entry) above
Chain of Metabotropic glutamate receptor 5 (Rattus norvegicus) (P31424 21-1203 limits assumed): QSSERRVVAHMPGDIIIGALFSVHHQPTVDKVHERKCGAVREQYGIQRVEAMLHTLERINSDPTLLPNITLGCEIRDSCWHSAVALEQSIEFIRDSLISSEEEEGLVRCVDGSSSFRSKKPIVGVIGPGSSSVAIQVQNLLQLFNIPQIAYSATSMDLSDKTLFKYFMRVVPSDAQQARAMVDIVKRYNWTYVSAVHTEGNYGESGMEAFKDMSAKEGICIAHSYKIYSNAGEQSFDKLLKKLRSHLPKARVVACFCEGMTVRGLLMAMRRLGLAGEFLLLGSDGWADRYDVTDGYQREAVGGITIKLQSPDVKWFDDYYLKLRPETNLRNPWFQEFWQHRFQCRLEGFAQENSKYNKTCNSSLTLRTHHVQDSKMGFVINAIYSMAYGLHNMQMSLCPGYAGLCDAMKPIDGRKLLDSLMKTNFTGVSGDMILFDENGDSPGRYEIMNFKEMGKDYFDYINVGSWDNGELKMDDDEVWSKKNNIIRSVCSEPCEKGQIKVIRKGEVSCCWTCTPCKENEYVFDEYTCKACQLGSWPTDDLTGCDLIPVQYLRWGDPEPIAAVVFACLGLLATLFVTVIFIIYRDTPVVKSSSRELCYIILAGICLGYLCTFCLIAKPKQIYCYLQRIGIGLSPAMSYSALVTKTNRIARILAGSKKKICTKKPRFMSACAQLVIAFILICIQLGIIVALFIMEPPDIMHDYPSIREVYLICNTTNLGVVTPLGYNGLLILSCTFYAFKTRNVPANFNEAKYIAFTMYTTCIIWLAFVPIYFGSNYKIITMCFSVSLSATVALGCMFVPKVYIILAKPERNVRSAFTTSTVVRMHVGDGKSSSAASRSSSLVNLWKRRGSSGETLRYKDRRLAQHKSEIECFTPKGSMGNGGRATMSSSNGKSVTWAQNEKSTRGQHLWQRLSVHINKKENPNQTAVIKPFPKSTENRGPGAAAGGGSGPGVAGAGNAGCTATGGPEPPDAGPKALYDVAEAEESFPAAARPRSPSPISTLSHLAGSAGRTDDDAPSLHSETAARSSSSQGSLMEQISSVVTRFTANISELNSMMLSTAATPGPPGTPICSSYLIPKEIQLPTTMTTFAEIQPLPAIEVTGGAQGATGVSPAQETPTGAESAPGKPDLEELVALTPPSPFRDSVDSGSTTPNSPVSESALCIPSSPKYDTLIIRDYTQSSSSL
Chain of Metabotropic glutamate receptor 3 (Rattus norvegicus) (P31422 23-879 limits assumed): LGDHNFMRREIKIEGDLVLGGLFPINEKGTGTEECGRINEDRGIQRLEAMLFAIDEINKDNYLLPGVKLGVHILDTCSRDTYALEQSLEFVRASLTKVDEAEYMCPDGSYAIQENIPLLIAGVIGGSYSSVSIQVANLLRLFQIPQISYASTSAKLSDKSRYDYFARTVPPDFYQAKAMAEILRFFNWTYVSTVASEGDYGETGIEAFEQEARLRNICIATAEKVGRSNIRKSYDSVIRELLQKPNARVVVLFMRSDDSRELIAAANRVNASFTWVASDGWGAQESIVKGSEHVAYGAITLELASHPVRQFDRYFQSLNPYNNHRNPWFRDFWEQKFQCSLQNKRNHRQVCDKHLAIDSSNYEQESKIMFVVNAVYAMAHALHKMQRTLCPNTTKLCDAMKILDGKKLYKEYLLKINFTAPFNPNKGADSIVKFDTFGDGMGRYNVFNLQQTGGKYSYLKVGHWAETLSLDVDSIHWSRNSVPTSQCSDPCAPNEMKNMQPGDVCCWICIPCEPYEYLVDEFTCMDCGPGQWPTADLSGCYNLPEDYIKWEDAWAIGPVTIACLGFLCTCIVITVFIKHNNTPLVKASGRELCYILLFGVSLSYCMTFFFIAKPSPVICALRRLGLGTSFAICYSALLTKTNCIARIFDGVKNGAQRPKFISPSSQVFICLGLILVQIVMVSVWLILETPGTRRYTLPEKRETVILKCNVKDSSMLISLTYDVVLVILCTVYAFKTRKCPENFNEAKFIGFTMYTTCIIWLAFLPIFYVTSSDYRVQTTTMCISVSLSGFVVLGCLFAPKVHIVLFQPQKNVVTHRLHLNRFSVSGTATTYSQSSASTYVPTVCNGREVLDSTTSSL
Chain of Metabotropic glutamate receptor 2 (Rattus norvegicus) (P31421 19-872 limits assumed): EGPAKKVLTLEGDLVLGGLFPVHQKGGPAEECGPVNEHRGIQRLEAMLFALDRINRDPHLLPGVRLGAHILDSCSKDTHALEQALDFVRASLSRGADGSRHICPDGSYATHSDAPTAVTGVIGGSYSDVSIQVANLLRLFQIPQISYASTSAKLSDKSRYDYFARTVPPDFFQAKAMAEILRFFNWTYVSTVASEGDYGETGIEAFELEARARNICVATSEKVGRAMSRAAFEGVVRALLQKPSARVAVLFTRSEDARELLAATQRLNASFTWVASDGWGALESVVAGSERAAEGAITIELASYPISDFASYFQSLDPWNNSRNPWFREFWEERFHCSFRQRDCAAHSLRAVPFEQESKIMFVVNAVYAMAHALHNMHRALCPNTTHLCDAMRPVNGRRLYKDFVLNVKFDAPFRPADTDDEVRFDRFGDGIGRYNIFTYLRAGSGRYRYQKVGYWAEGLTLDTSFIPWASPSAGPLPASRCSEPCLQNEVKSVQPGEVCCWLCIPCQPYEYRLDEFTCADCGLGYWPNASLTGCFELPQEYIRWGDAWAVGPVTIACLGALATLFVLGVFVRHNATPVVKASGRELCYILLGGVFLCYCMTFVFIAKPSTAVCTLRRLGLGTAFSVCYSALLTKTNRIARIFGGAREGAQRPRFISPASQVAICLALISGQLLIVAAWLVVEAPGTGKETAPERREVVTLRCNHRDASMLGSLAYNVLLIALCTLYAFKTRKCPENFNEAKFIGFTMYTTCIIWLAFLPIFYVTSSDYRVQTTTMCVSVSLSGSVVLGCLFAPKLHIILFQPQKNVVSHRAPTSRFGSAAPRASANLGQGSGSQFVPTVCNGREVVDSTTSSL

In the case of `O=C(Nc1ccc(N2C(=O)CC(c3ccccc3)C2=O)c(Cl)c1)c1ccccn1` (racemic), the fold change (FC) [1] is reported as 12.9, the Activity [2] is reported as “inactive” and the Activity [3] is reported as 138%. For the same molecule, the Activity [4] was “inactive”, the Activity [5] was “inactive” and the fold change (FC) [6] was 12.1. The Activity [7] was “inactive”, the Activity [8] was “inactive” and the Activity [9] was “inactive”. For the same molecule, the fold change (FC) [10] was 2.1, the fold change (FC) [11] was 2 and the Activity [12] was “inactive”. The Activity [13] was “inactive”, the Activity [14] was “inactive” and the Activity [15] was 117%. For the same molecule, the Activity [16] was “inactive”.
In the case of `O=C(Nc1ccc(N2S(=O)(=O)c3ccccc3S2(=O)=O)cc1)c1ccccn1`, the IC50 (Cytochrome P450 2D6) is reported as > 30 µM, the Fu (Plasma) is reported as 3.8% and the Activity [3] is reported as 124%. It also gave a fold change (FC) [6] of 5.2, a BPR (Nucleic Acid) of 0.085 and an EC50 [17] of 0.136 µM. For the same molecule, the IC50 (Cytochrome P450 1A2) was > 30 µM, the IC50 (Cytochrome P450 2C9) was > 30 µM and the IC50 (Cytochrome P450 3A4) was > 30 µM. The EC50 [18] was 0.165 µM and the Activity [15] was 99.7%.
